Data on one compound can be found in ChEMBL document CHEMBL3868592, “Analogues of Marine Guanidine Alkaloids Are in Vitro Effective against Trypanosoma cruzi and Selectively Eliminate Leishmania (L.) infantum Intracellular Amastigotes” (J Nat Prod, 2016).

pIC50: −log10 of the molar value. Activity calls are given as the source filed them. The calls are words filed in the database; no cut-off is given here.

In data set [1] the test system is Splenocyte. As to the kind of experiment: Antiinflammatory activity in splenocytes (unknown origin) assessed as decrease in MCP1 release at 30 uM after 48 hrs by flow cytometric analysis. The data set is classed as functional, cell-based.
A short description of data set [2]: Selectivity index, ratio of CC50 for mouse NCTC-929 cells to IC50 for Trypanosoma cruzi Y trypomastigote form infected in monkey LLC-MK2 cells. The data set is classed as functional.
The test system of data set [3] is Peritoneal macrophage. The data set can be described thus: Antiinflammatory activity in BALB/c mouse peritoneal macrophages infected with Leishmania infantum MHOM/BR/1972/LD amastigote form assessed as decrease in MCP-1 release at 30 uM after 48 hrs by flow cytometric analysis. The data set is classed as functional. A digest of the protocol:
(§1)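 Peritoneal macrophages from BALB/c mice seeded at 1.5×10^5 cells/well; after 24 h, infected where applicable with L. infantum spleen-derived amastigotes at 1:10 (macrophage:amastigote). After 24 h, cocultured where applicable with splenocytes at 6:1. Compound added for 48 h. Supernatant cytokines quantified with an inflammatory cytometric bead array by flow cytometry. Sham-treated infected macrophages served as reference.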

The subject of data set [4] is Leishmania infantum. As to the kind of experiment: Antileishmanial activity against Leishmania infantum MHOM/BR/1972/LD amastigote forms infected in BALB/c mouse peritoneal macrophages assessed as reduction in parasite viability after 120 hrs by giemsa staining based light microscopy. In kind it is functional. The procedure, abridged: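 BALB/c peritoneal macrophages seeded at 1×10^5/well for 24 h, then infected with hamster spleen-derived amastigotes (1:10 macrophage:amastigote, 24 h, 37 °C, 5% CO2). Compound exposure for 120 h, highest 100 μM. Cells MeOH-fixed and Giemsa-stained; infected macrophages counted out of 400 cells. IC50 from sigmoidal dose-response; at least two independent assays.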

Data set [5] is described as follows: Cytotoxicity against mouse NCTC-929 cells assessed as decrease in cell viability after 48 hrs by MTT assay. The data set is classed as toxicity. A digest of the protocol:
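NCTC clone 929 murine cells seeded at 6×10^4/well. Compound up to 150 μM for 48 h at 37 °C, 5% CO2. Viability read by MTT. CC50 from sigmoidal dose-response; mean of at least two independent experiments.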

The subject of data set [6] is Peritoneal macrophage. The data set can be described thus: Antiinflammatory activity in BALB/c mouse peritoneal macrophages co-cultivated with splenocytes assessed as decrease in INF-gamma release at 30 uM after 48 hrs by flow cytometric analysis. The data set is classed as functional. The procedure, abridged:
as §1

A short description of data set [7]: Selectivity index, ratio of CC50 for mouse NCTC-929 cells to IC50 for Leishmania infantum MHOM/BR/1972/LD amastigote forms infected in BALB/c mouse macrophages. In kind it is functional.
In data set [8] the test system is Peritoneal macrophage. The data set can be described thus: Antiinflammatory activity in BALB/c mouse peritoneal macrophages assessed as decrease in INF-gamma release at 30 uM after 48 hrs by flow cytometric analysis. In kind it is functional. The procedure, abridged:
as §1

For data set [9], the system named is Peritoneal macrophage. As to the kind of experiment: Antiinflammatory activity in BALB/c mouse peritoneal macrophages infected with Leishmania infantum MHOM/BR/1972/LD amastigote form cocultivated with splenocytes assessed as decrease in MCP-1 release at 30 uM after 48 hrs by flow cytometric analysis. In kind it is functional. The procedure, abridged:
as §1

Data set [10] deals with Leishmania infantum. The data set can be described thus: Induction of ROS generation in Leishmania infantum MHOM/BR/1972/LD promastigote form at 57 uM incubated for […] by H2DCF-DA probe based fluorimetric assay relative to sodium azide. In kind it is functional. A digest of the protocol: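 Promastigotes (2 × 10^6/well) washed in HBSS and exposed to compound for 60 min, then loaded with 5 μM H2DCFDA for 15 min. Fluorescence read at ex 485/em 520 nm. Sodium azide (10 mM) served as positive control. Controls were compound background fluorescence, DMSO, untreated promastigotes and cell-free medium. Run in triplicate.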

Data set [11] concerns Peritoneal macrophage. The data set can be described thus: Antiinflammatory activity in BALB/c mouse peritoneal macrophages assessed as decrease in MCP-1 release at 30 uM after 48 hrs by flow cytometric analysis. The data set is classed as functional. The procedure, abridged:
as §1

For data set [12], the system named is Peritoneal macrophage. As to the kind of experiment: Antiinflammatory activity in BALB/c mouse peritoneal macrophages infected with Leishmania infantum MHOM/BR/1972/LD amastigote form cocultivated with splenocytes assessed as decrease in INF-gamma release at 30 uM after 48 hrs by flow cytometric analysis. In kind it is functional. A digest of the protocol:
as §1

The test system of data set [13] is Peritoneal macrophage. As to the kind of experiment: Antiinflammatory activity in BALB/c mouse peritoneal macrophages infected with Leishmania infantum MHOM/BR/1972/LD amastigote form assessed as decrease in INF-gamma release at 30 uM after 48 hrs by flow cytometric analysis. In kind it is functional. A digest of the protocol: as §1
Data set [14] relates to Leishmania infantum. As to the kind of experiment: Induction of mitochondrial membrane potential loss in Leishmania infantum MHOM/BR/1972/LD promastigote form at 57 uM incubated for 60 mins by rhodamine-123 dye based fluorimetric assay. The data set is classed as functional. The procedure, abridged: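 Promastigotes (2×10^6/mL) in HBSS-glucose exposed to compound for 60 min at 25 °C. Rhodamine-123 (0.3 μg/mL) then added, cells washed and resuspended in HBSS-Glc, and fluorescence read at ex 485/em 520 nm. Sodium azide 10 mM as positive control; background, DMSO and untreated controls included. Triplicates.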

Data set [15] relates to Leishmania infantum. The data set can be described thus: Induction of plasma membrane permeability in Leishmania infantum MHOM/BR/1972/LD promastigote form assessed as increase in fluorescence intensity at 57 uM measured every 20 mins for 60 mins by SYTOX green dye based fluorimetric assay relative to control. In kind it is functional. The procedure, abridged:
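Late-growth-phase promastigotes (passage 7) washed in PBS, seeded at 2×10^6/well and loaded with 1 μM SYTOX Green for 15 min at 24 °C. Compound added; fluorescence (ex 485/em 520 nm) read every 20 min over 60 min. 0.1% Triton X-100 defined maximal permeabilization. Background, DMSO, untreated and cell-free controls included. Triplicates.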

In data set [16] the test system is Peritoneal macrophage. The data set can be described thus: Antiinflammatory activity in BALB/c mouse peritoneal macrophages co-cultivated with splenocytes assessed as decrease in MCP-1 release at 30 uM after 48 hrs by flow cytometric analysis. The data set is classed as functional. The procedure, abridged: as §1
The test system of data set [17] is Trypanosoma cruzi. As to the kind of experiment: Antitrypanosomal activity against Trypanosoma cruzi Y trypomastigote forms infected in monkey LLC-MK2 cells assessed as reduction in parasite viability after 24 hrs by resazurin assay. In kind it is functional, cell-based. Conditions: LLC-MK2, 24 h. A digest of the protocol:
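Y-strain trypomastigotes from LLC-MK2 cultures seeded at 1×10^6/well in RPMI-1640. Compounds up to 150 μM, 24 h at 37 °C, 5% CO2. Viability by resazurin (0.011% in PBS), read at 570 nm against drug-free and cell-free wells; 0.5% DMSO control. IC50 by sigmoidal dose-response curve fitting.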

Data set [18] has as its system Leishmania infantum. The data set can be described thus: Antileishmanial activity against Leishmania infantum MHOM/BR/1972/LD promastigote forms […] assessed as reduction in parasite viability after 48 hrs by MTT assay. The data set is classed as functional. A digest of the protocol:
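Late-growth-phase promastigotes (passage 5) seeded at 1×10^6/well in M-199. Compounds dissolved in DMSO, tested up to 100 μM, 48 h at 24 °C. Viability by MTT, OD 570 nm, against drug-free (100%) and cell-free blank wells; 0.5% DMSO control. IC50 from sigmoidal dose-response curves; ≥2 independent assays.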

On to `C[C@@H]1C[C@@H]2CC[C@@H]3C[C@H](CCCCOCc4ccccc4)NC(=[NH+]1)N32.F[B-](F)(F)F`, for which the result in [1], in data set [3], in data set [6], in data set [8], in data set [9] and in data set [11] was Active. Besides, the result in [12], in [13] and in data set [16] was Active. Also, the “Ratio CC50/IC50” value in [2] is reported as 3; in data set [7], 25. The pIC50 in [4] is 5.30; in [17], 4.39; in data set [18], 4.24. In addition, in data set [5], the CC50 at 48 h is 138 µM. The “fold change (FC)” value in data set [10] is reported as 3. Also, the values for the Activity in data set [14] and in data set [15] were 70% and 25%, respectively.
